# Screening data: PubChem BioAssay, several laboratories
# The full list was thinned out, with hits kept by preference.
# Hsp70 activator = transcriptional activators of Hsp70; activation, % at 10 µM; 200,000 compounds, 0.04% hits; HeLa Hsp70 promoter luciferase reporter, luminescence; scaled: vehicle 0, proteasome-inhibitor control 100%; AID 1203;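 active = activation above the mean across all tested compounds plus 3 SD, cutoff set per campaign, cut at about 5.5% in these data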;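 also: 100% = MG132 at 30 µM as the positive control and 0% = DMSO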
# HSF1 inhib = HSF1 inhibition. 300,000 compounds, 0.77% hits. activity change, negative = inhibition, % at 7.5 µM (by protocol). NIH3T3-HGL HSE-luciferase, MG132-induced, luminescence 8 h; active compounds read low. AID 2098;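 active = more than half of replicate wells show activity change below -50%, luminescence cut by over half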;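 also: luciferase reports HSF-1 transcriptional activity via heat shock element; 0% = median of DMSO wells and -100% = zero luminescence signal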
# Lmaj promast = reduces viability of Leishmania major promastigotes. resazurin fluorescence viability. inhibition, % at 10 µM. 200,000 compounds, 9% hits; in the data active = inhibition above about 50%;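 also: promastigotes grown with compound for 44 hours at 28 °C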
# T cruzi repl = T. cruzi replication inhibition | T. cruzi beta-gal in NIH3T3, luminescence, 90 h | inhibition, % (test concentration not listed) | 300,000 compounds, 1.4% hits;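 active = mean inhibition across valid replicates above about 55%, limit read from the data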;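 also: signal also drops with host cell toxicity which is not excluded here; 0% = plate median of DMSO wells and 100% = zero luminescence signal; higher percent means less beta-gal luminescence so fewer parasites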
#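 Assay system: NIH/3T3 fibroblasts plus reporter T. cruzi. Amount: NIH/3T3 cells, 5,000 per well. Buffer or medium: DMEM, 2% fetal bovine serum. Doses: compound pinned at 50 nL/well, DMSO. Schedule: ≥90 h infection period, 3 h prior cell attachment. Signal: luminescent β-galactosidase signal after 60 min lysis. Read-out: parasite load inhibition, %.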
# HSF1 activator = increases HSF-1 driven luciferase reporter signal | NIH3T3-HGL HSF-1 luciferase reporter, MG132, 8 h; 100% = twice DMSO control signal | activation, % at 9 µM | 300,000 compounds, 1.7% hits;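 active = mean replicate activation of at least 50% with a set share of replicates each reaching 50%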;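 also: 0% = median of the neutral control wells and 100% = twice that signal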
# Active calls of the source: *; . = no result shown.
SMILES,Hsp70 activator,HSF1 inhib,Lmaj promast,T cruzi repl,HSF1 activator
CC1CN(C2CCN(C(=O)c3ccccc3Cl)CC2)CC(C)O1 (configuration not stated),0,-2,88*,2,3
COc1cccc(/C=N/NC(=O)c2nc(-c3ccccc3)cc(-c3ccccc3)n2)c1O,0,1,100*,6,2
Cc1ccc(-n2c(SCc3cn4ccsc4n3)nc3ccccc3c2=O)cc1,0,8,85*,37,19
O=C(CCN1C(=O)/C(=C/c2ccccc2F)SC1=S)NCCCn1ccnc1,.,-8,.,-9,2
CC(C)NC(=O)CN(C(=O)CCC(=O)Nc1ccccn1)c1ccc(F)c(Cl)c1,0,3,1,2,2
CCc1ccc(NC(=O)C(=O)NCc2ccccn2)cc1,0,-1,10,13,34
COc1ccc2nc(NC(=S)N(C)C)sc2c1,0,25,-2,60*,34
CC(C)CCNC(=O)c1onc(CSc2ccc(F)c(F)c2)c1C(=O)NCCC(C)C,.,-7,.,10,-7
O=C(CCl)Nc1cccc(S(=O)(=O)N2CCCCCC2)c1,0,9,85*,8,17
COc1ccc(-c2nc(-c3cccc(C)c3)nc(N3CCN(C)CC3)c2C#N)cc1,0,6,86*,16,10
O=C(CCCCCN1C(=O)c2ccccc2C1=O)Nc1ccc(C(=O)O)cc1,.,28,.,-6,63*
Cc1cc(C(=O)NCC23CC4CC(CC(C4)C2)C3)c(C)o1,0,2,-2,61*,5
Cc1cc(C)c2nc(N3CCC(C(=O)NCCCN4CCCCC4)CC3)sc2c1,0,-4,97*,15,-1
COc1ccccc1-c1c(C)oc2c(CN3CCN(C)CC3)c(O)ccc2c1=O,0,0,90*,-3,7
CCCN1C2CCCC1CC(NC(=O)c1ccc(Br)cc1)C2 (configuration not stated),.,0,.,-1,3
COc1ccc(NC(C)C(=O)Nc2ccc(C(C)(C)C)cc2)cc1Cl (configuration not stated),0,9,50*,22,32
Cc1cccn2c(=O)c(C=O)c(N3CCC4(CC3)OCCO4)nc12,.,1,.,-13,23
CC1Cc2cc(/C(O)=C3/C(=O)C(=O)N(CCN4CCOCC4)C3c3ccc([N+](=O)[O-])cc3)ccc2O1 (configuration not stated),.,-4,.,-3,0
O=C(COC(=O)c1ccc(O)cc1)Nc1ccccc1-c1ccccc1,0,5,57*,8,-9
CN1CCN(c2ccc(S(=O)(=O)N3CCCCC3)cc2NC(=O)Cc2ccc(Cl)cc2)CC1,0,-4,43,23,20
CN1CC(c2ccc(Cl)c(Cl)c2)[C@@]2(COc3ccccc3C2=O)[C@@]12C(=O)Nc1ccccc12 (some centres not stated),0,-2,81*,49,4
COc1ccc(C)cc1S(=O)(=O)N(CC(=O)Nc1ccc2c(c1)OCCO2)Cc1ccccc1,0,0,74*,25,12
CC(=O)Nc1cc(C(=O)NCCN2CCN(Cc3ccccc3)CC2)ccc1Sc1ccc(C)cc1,0,0,7,6,0
Cc1ccc(NC(=O)c2cc(C)n(-c3cccc(C)c3)c2C)cc1,0,-70*,1,4,-75
Cc1cc(C)cc(NC(=S)Nc2cccc3cnccc23)c1,0,.,28,.,.
SMILES,Hsp70 activator,HSF1 inhib,Lmaj promast,T cruzi repl,HSF1 activator
COc1cc(C(=O)NC(C)CCn2cccn2)ccc1OC1CCN(C(C)=O)CC1 (configuration not stated),.,-16,.,-13,-32
O=C1CCC(C(=O)OCc2nnc(-c3ccccc3)o2)=NN1,.,0,.,0,3
CN(C)CCNC(=O)/C(=C/c1ccc(-c2cccc(Cl)c2)o1)NC(=O)c1ccccc1,0,24,100*,21,66*
CC(C)Cn1c(-c2ccco2)csc1=Nc1cccnc1,0,4,58*,-8,10
Cc1cccc(CN2CCN(C(c3ccccc3)c3ccc(Cl)cc3)CC2)c1 (configuration not stated),0,-2,63*,18,-9
CCCCCN(C(=O)CCC(=O)OCC(=O)N(CC)c1ccccc1)c1c(N)n(CCCC)c(=O)[nH]c1=O,.,25,.,-4,58*
Oc1c(C(c2cccs2)N2CCN(c3ccccc3)CC2)ccc2cccnc12 (configuration not stated),1,.,84*,.,.
COc1cc(CN2CCNC(=O)C2CC(=O)NCc2csc(C(C)C)n2)cc(OC)c1 (configuration not stated),0,.,-3,5,.
CCOC(=O)c1ccccc1NC(=O)c1ccc2c(SCC(=O)O)c3c(nc2c1)CCCC3,.,-77*,.,1,-80
COc1ccc(C/C(O)=C(\C#N)c2nc3ccccc3[nH]2)cc1OC,0,15,-2,-43,59*
Cc1cccc(C(C)C)c1NC(=O)COC(=O)CN1C(=O)C2CC=CCC2C1=O (configuration not stated),.,-3,.,-8,0
CC(NC(=O)C(=O)N/N=C/c1ccccc1)c1ccccc1 (configuration not stated),0,-7,-5,-4,-11
Cc1[nH]c2ccccc2c1/C=N/Nc1cccc(C(=O)O)c1,.,-36,.,-12,-34
C/C(Cn1nnc2ccccc21)=N\NC(=O)c1ccc(Br)cc1,0,16,2,8,9
Cc1onc(-c2ccccc2Cl)c1C(=O)N1CCN(c2ncccn2)CC1,0,-4,-7,-3,-6
COc1ccc(CN2CCNC(=O)C2CC(=O)N(C)Cc2nccn2C)cc1OC (configuration not stated),0,-4,0,-3,3
COc1ccc2c(c1)c(C(=O)N/N=C/c1ccccc1Cl)c(C)n2C,.,16,.,11,56*
O=C(NNc1ccccc1)C(=O)N1CCCCC1,0,-4,67*,25,7
CCOC(=O)c1c(C)[nH]c(C(=O)COC(=O)/C=C/c2ccc(O)c(OC)c2)c1C,0,2,99*,2,5
CCCn1c(-c2cccc(F)c2)nc2c1c(=O)[nH]c(=O)n2Cc1ccccc1,.,-6,.,6,5
O=C(Nc1nncs1)C1CC(=O)N(C2CCCC2)C1 (configuration not stated),.,-4,.,-7,-18
N#C/C(=C\c1ccc(Sc2ccccc2)o1)c1nc2ccccc2[nH]1,0,35,18,61*,37
O=C(NC(=S)Nc1cccc2cccnc12)c1cccs1,0,109,-3,-15,156*
CC(=O)Nc1ccc(N2CCCCC2)c(C(=O)Nc2cccc(C)c2)c1,0,1,81*,12,-1
Oc1ccc(F)cc1-c1cc(-c2ccc3c(c2)OCCO3)n[nH]1,0,61,25,1,105*
Cc1ccc(N(CC(=O)NCc2ccc3c(c2)OCO3)C(=O)CCC(=O)Nc2ccccn2)cc1,.,0,.,6,16
